Experimental findings from ChEMBL document CHEMBL2021777 (J Med Chem, 2012) are described below.

The target in data set [1] is Neuronal acetylcholine receptor; alpha2/beta2 (Rattus norvegicus, UniProt P12389+P12390). Briefly: Displacement of [3H] epibatidine from rat alpha2beta2 nAChR by beta scintillation counting. The data set is classed as protein-complex assay. On the technique in general: Loss of bound radioactivity is the signal in a displacement assay; it reports binding, not function.

The target in data set [2] is Neuronal acetylcholine receptor; alpha2/beta4 (Rattus norvegicus, UniProt P12389+P12392). In words: Displacement of [3H] epibatidine from rat alpha2beta4 nAChR by beta scintillation counting. The data set is classed as protein-complex assay.
Sequence of Neuronal acetylcholine receptor; alpha2/beta4 (P12389 whole entry): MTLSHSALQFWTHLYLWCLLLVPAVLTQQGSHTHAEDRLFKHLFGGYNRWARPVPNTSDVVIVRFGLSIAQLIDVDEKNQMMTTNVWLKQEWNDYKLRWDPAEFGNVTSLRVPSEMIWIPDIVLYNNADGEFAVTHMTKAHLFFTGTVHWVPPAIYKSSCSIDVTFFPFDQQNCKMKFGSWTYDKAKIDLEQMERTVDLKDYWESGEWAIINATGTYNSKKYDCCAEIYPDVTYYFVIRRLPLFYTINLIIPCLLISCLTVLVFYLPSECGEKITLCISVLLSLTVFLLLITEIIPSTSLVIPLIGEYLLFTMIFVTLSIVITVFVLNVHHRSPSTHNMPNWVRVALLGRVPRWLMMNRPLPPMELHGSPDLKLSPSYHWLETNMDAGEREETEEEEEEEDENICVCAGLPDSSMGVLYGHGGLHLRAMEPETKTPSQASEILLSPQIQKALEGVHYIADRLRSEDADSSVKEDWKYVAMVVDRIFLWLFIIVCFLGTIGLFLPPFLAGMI
Sequence of Neuronal acetylcholine receptor; alpha2/beta4 (P12392 whole entry): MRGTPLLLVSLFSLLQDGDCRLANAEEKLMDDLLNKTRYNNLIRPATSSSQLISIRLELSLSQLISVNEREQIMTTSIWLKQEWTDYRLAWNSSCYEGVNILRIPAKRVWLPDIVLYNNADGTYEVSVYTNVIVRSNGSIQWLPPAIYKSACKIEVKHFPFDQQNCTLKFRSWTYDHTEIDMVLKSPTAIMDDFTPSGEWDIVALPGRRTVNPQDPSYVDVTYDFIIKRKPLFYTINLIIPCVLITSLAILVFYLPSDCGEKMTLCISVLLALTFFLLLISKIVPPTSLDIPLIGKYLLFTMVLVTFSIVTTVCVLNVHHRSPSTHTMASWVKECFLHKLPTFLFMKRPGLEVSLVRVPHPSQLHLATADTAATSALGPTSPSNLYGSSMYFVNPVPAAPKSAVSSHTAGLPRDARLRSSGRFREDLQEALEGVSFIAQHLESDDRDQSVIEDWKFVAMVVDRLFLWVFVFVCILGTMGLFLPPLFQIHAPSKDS
Data set [3] has as its target Neuronal acetylcholine receptor; alpha3/beta2 (Rattus norvegicus, UniProt P04757+P12390). In words: Displacement of [3H] epibatidine from rat alpha3beta2 nAChR by beta scintillation counting. It counts as protein-complex assay.
Data set [4] addresses T1, Neuronal acetylcholine receptor; alpha3/beta4 (Rattus norvegicus, UniProt P04757+P12392). Briefly: Displacement of [3H] epibatidine from rat alpha3beta4 nAChR by beta scintillation counting. It counts as protein-complex assay.
In data set [5] the target is T2, Neuronal acetylcholine receptor; alpha4/beta2 (Rattus norvegicus, UniProt P09483+P12390). In words: Displacement of [3H] epibatidine from rat alpha4beta2 nAChR by beta scintillation counting. The data set is classed as protein-complex assay.
For data set [6], the target named is T2, Neuronal acetylcholine receptor; alpha4/beta2. Briefly: Displacement of [3H] epibatidine from rat alpha4beta2* nAChR in rat forebrain by beta scintillation counting.
In data set [7] the target is Neuronal acetylcholine receptor; alpha4/beta4 (Rattus norvegicus, UniProt P09483+P12392). Briefly: Displacement of [3H] epibatidine from rat alpha4beta4 nAChR by beta scintillation counting. It counts as protein-complex assay.
For a further data set, the species on record is Rattus norvegicus. In words: Selectivity ratio of Ki for rat alpha3beta4 to Ki for rat alpha4beta2. An outline of the steps:
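Ki values from [3H]epibatidine competition binding at heterologously expressed rat nAChR subtypes, using the PDSP protocol; selectivity taken as the α3β4/α4β2 Ki ratio.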

In data set [8] the target is Neuronal acetylcholine receptor subunit alpha-7 (Homo sapiens) (UniProt P36544). In words: Displacement of [3H]epibatidine from human alpha7 nAChR expressed in SH-EP1 cells at 10 uM by beta scintillation counting. The data set is classed as cell-based. An outline of the steps: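 Membranes from SH-EP1 cells heterologously expressing human α7 nAChRs; test ligand at 10 μM competing with 10 nM [3H]epibatidine; protocol similar to the PDSP one.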

Data set [9] has as its target T3, Neuronal acetylcholine receptor; alpha4/beta2 (Homo sapiens, UniProt P17787+P43681). Briefly: Agonist activity at human alpha4beta2 nAChR expressed in SH-EP1 cells assessed as 86Rb+ ion efflux after 9.5 mins by flip-plate technique. The data set is classed as functional, cell-based. An outline of the steps: (§1)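 SH-EP1 human epithelial cells stably transfected with separate human α4 and β2 subunit cDNAs express a mixed population of high-sensitivity (2:3 α4:β2) and low-sensitivity (3:2) α4β2-nAChRs. Cells were kept at low passage (1−26 from frozen stocks). Function was read as 86Rb+ ion flux.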

The target of data set [10] is T3, Neuronal acetylcholine receptor; alpha4/beta2. Briefly: Agonist activity at human high sensitive and low sensitive alpha4beta2 nAChR expressed in SH-EP1 cells assessed as 86Rb+ ion efflux by flip-plate technique relative to sazetidine-A. The data set is classed as functional, cell-based. In short, it runs like this: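 SH-EP1-hα4β2 cells (stably transfected human α4 and β2, low passage 1−26) express mixed high- and low-sensitivity α4β2-nAChRs. Efficacy was measured by 86Rb+ flux on this mixed population. High-sensitivity efficacy was extrapolated by defining a reference agonist as 100% full agonist at the HS receptor.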

Data set [11] has the same target. Briefly: Partial agonist activity at human high sensitive alpha4beta2 nAChR expressed in SH-EP1 cells assessed as 86Rb+ ion efflux by flip-plate technique relative to sazetidine-A. The data set is classed as functional, cell-based. An outline of the steps: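 86Rb+ ion flux in SH-EP1 cells stably transfected with separate human α4 and β2 subunit cDNAs, expressing a mixture of high- and low-sensitivity α4β2 nAChRs. Cells kept at low passage (1−26). Efficacy at the HS form extrapolated relative to a reference agonist defined as a 100% full agonist.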

The target is the same in data set [12]. In words: Antagonist activity at human alpha4beta2 nAChR expressed in SH-EP1 cells assessed as inhibition of carbamylcholine induced 86Rb+ ion efflux preincubated for 10 mins prior to carbamylcholine-induction measured after 5 mins by flip-plate technique. The data set is classed as functional, cell-based. An outline of the steps:
as §1

The target is the same in data set [13]. Briefly: Antagonist activity at human high sensitive and low sensitive alpha4beta2 nAChR expressed in SH-EP1 cells assessed as inhibition of carbamylcholine induced 86Rb+ ion efflux preincubated for 10 mins prior to carbamylcholine-induction measured after 5 mins by flip-plate technique relative to control. It counts as functional, cell-based. In short, it runs like this: as §1

Data set [14] addresses T4, Acetylcholine receptor; alpha1/beta1/delta/gamma (Homo sapiens) (UniProt P02708+P07510+P11230+Q07001). In words: Agonist activity at human alpha1beta1gammadelta nAChR expressed in TE671/RD cells at 10 uM by 86Rb+ flux assay. It counts as functional, cell-based. In short, it runs like this: (§2)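 Human clonal TE671/RD cells endogenously express muscle-type α1*-nAChRs (α1, β1, γ, δ). Cells were kept at low passage (1−26 from frozen stocks). Function was read as 86Rb+ efflux, with agonist and antagonist modes tested up to 10 μM.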

The target in data set [15] is T4, Acetylcholine receptor; alpha1/beta1/delta/gamma (Homo sapiens). In words: Antagonist activity at human alpha1beta1gammadelta nAChR expressed in TE671/RD cells at 10 uM by 86Rb+ flux assay. It counts as functional, cell-based. In short, it runs like this: as §2
The target in data set [16] is T5, Neuronal acetylcholine receptors; alpha-3/beta-4, alpha-5, beta-2 (Homo sapiens) (UniProt P17787+P30926+P32297+P30532). Briefly: Agonist activity at alpha3beta4alpha5beta2 in human SH-SY5Y cells at 10 uM by 86Rb+ flux assay. It counts as functional, cell-based. An outline of the steps: (§3)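 Human neuroblastoma SH-SY5Y cells endogenously express α3β4* nAChRs (α3, β4, probably α5, sometimes β2); their α7 receptors give no signal under these conditions. Cells were kept at low passage (1−26 from frozen stocks). Function was read as 86Rb+ efflux, with agonist and antagonist modes tested up to 10 μM.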
T5 sequence (P17787 whole entry, looked up): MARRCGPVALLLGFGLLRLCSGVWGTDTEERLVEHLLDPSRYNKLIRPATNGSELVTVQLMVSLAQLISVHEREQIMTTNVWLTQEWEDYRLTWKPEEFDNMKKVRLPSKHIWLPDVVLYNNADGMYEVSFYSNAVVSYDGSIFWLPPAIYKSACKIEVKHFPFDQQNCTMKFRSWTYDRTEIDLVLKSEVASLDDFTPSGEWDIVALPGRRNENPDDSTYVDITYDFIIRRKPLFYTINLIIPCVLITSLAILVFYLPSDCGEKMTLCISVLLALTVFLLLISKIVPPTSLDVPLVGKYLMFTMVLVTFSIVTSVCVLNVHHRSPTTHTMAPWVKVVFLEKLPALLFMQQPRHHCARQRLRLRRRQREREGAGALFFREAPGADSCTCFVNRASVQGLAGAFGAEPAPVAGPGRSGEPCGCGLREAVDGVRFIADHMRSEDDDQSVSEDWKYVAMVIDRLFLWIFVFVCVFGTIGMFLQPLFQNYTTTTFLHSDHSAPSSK
T5 sequence (P30532 whole entry, looked up): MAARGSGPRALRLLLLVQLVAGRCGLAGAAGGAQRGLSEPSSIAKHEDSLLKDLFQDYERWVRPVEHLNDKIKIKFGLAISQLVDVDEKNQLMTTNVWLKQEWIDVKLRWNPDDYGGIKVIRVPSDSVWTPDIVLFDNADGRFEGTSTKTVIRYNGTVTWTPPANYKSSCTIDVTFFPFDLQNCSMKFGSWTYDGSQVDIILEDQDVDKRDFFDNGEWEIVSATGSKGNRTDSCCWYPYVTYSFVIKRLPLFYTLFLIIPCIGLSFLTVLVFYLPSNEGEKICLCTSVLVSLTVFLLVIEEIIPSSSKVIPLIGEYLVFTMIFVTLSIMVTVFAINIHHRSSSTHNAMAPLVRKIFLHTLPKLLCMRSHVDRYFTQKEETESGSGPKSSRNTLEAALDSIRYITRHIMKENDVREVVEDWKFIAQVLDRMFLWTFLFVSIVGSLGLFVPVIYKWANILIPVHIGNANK
T5 sequence (P30926 whole entry, looked up): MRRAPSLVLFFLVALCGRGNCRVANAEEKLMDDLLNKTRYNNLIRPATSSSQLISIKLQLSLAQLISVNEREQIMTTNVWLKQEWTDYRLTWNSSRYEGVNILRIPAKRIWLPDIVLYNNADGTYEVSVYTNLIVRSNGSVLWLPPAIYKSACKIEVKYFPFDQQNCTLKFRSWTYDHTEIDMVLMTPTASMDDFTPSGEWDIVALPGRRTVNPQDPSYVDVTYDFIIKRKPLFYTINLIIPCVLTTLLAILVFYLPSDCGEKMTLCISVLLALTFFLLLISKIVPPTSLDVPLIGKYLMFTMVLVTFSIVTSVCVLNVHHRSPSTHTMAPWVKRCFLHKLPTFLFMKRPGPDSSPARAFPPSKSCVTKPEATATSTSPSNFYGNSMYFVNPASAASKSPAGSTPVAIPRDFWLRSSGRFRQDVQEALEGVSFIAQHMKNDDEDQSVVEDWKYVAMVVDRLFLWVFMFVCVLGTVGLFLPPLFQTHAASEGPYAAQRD
T5 sequence (P32297 whole entry, looked up): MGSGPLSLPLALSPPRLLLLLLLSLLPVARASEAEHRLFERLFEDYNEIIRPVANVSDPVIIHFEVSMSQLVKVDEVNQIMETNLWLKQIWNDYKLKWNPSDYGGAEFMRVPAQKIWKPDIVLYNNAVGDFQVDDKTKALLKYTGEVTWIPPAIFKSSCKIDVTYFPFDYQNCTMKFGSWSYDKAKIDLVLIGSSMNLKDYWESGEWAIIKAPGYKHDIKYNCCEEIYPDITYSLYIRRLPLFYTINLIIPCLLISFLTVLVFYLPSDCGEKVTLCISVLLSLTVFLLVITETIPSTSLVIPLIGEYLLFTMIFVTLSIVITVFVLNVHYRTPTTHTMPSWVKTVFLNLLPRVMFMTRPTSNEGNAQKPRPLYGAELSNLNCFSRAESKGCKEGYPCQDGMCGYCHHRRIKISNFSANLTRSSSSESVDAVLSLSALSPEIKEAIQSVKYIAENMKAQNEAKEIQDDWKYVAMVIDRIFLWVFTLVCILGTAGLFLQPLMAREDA

Data set [17] has as its target T5, Neuronal acetylcholine receptors; alpha-3/beta-4, alpha-5, beta-2 (Homo sapiens). Briefly: Antagonist activity at alpha3beta4alpha5beta2 in human SH-SY5Y cells at 10 uM by 86Rb+ flux assay. It counts as functional, cell-based. An outline of the steps:
as §3

The target in data set [18] is T1, Neuronal acetylcholine receptor; alpha3/beta4. In words: Displacement of [3H] epibatidine from rat alpha3beta4 nAChR expressed in HEK293 cells by liquid scintillation counting. The data set is classed as cell-based.
For data set [19], the target named is T2, Neuronal acetylcholine receptor; alpha4/beta2. Briefly: Displacement of [3H] epibatidine from rat alpha4beta2 nAChR expressed in HEK293 cells by liquid scintillation counting. The data set is classed as cell-based.
Data set [20] has the same target. In words: Displacement of [3H] epibatidine from rat alpha4beta2* nAChR in rat forebrain by liquid scintillation counting.
A short description of data set [21]: Drug uptake in BALB/cJ mouse brain at 1 mg/kg after 15 mins. It counts as ADME, organism-based. On the set-up: dose 1 mg/kg. The note with it: read-out: Drug uptake.
Data set [22] is described as follows: Drug uptake in BALB/cJ mouse brain at 3 mg/kg after 15 mins. The data set is classed as ADME, organism-based. On the set-up: dose 3 mg/kg. The note with it: read-out: Drug uptake.

pEC50, pIC50, pKi: −log10 of the molar value. Calls of active or inactive are those of the source. Some results are limits rather than exact numbers.

Sequence of Neuronal acetylcholine receptor; alpha2/beta2 (P12389 whole entry): as the sequence (P12389 whole entry) above
Sequence of Neuronal acetylcholine receptor; alpha2/beta2 (P12390 whole entry): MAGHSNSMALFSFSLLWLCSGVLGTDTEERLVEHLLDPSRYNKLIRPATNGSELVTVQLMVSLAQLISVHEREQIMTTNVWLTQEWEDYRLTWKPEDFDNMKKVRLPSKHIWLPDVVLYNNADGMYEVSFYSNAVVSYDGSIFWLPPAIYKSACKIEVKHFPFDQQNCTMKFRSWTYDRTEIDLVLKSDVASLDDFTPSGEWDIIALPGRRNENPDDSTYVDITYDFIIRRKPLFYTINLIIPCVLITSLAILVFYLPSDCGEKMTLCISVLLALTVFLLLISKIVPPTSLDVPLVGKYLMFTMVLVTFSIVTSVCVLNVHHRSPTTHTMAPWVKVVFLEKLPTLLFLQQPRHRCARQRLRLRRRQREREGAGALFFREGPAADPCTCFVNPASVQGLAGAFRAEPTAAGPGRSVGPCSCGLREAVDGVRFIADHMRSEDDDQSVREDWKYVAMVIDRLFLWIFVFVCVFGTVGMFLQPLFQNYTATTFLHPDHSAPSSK
T3 sequence (P17787 whole entry): as the sequence (P17787 whole entry, looked up) above
T3 sequence (P43681 whole entry): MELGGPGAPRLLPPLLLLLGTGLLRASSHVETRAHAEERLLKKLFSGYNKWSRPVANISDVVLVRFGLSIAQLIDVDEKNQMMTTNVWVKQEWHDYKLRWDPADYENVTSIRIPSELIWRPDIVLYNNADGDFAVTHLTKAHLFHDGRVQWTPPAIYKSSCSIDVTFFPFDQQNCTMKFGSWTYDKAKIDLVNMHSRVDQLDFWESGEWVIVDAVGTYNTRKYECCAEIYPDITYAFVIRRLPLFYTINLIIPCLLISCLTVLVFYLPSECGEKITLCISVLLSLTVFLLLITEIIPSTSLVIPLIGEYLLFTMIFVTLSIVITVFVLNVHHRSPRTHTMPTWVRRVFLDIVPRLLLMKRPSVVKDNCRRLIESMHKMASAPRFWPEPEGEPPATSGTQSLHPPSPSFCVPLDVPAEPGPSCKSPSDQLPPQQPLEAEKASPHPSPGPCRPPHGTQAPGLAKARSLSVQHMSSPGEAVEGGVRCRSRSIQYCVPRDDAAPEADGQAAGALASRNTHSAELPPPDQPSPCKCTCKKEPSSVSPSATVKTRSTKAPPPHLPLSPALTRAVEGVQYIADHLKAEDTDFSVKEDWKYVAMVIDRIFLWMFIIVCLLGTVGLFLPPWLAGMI
T1 sequence (P04757 whole entry): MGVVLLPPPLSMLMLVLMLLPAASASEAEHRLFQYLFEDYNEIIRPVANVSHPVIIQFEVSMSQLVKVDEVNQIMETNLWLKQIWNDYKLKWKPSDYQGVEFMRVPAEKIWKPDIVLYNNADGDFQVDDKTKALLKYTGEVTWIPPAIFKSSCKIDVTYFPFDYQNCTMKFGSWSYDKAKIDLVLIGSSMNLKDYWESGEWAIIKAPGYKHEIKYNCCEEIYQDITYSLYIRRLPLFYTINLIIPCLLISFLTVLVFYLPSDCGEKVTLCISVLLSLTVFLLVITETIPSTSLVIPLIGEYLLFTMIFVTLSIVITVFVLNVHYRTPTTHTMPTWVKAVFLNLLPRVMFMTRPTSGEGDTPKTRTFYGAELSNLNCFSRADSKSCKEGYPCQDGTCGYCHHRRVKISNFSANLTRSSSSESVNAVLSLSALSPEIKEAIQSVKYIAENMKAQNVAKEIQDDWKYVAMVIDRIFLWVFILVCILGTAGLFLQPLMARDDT
T1 sequence (P12392 whole entry): as the sequence (P12392 whole entry) above
Sequence of Neuronal acetylcholine receptor; alpha3/beta2 (P04757 whole entry): as the sequence (P04757 whole entry) above
Sequence of Neuronal acetylcholine receptor; alpha3/beta2 (P12390 whole entry): as the sequence (P12390 whole entry) above

As a reminder, the pKi is the negative decadic logarithm of the Ki, by convention in mol/L. A low value points to a high Ki. Broadly, the pEC50 is the negative decadic logarithm of the EC50, by convention in mol/L. By pIC50 is commonly meant the negative decadic logarithm of the IC50, by convention in mol/L. In the case of `O=C(OCC[C@H]1C[C@@H]1c1cncc(OC[C@@H]2CCN2)c1)N1CCCC1`, the pKi in data set [1] was 8.82; in data set [2] it was 5.63; in [3] it was 7.67; in data set [4], under 5.00; in [5] it was 9.10; in data set [6] it was 8.40. The same compound had a pKi in [7] of 6.79. For the same compound, the Ratio Ki in the data set filed under Rattus norvegicus is over 100000. The %max in data set [8] is 30%. Also, the pEC50 in data set [9] is 7.35. The Efficacy amounted to 23% in [10], 69% in [11] and 84% in data set [13]. In [12], the pIC50 was 7.31. In addition, the result in [14], in data set [15], in data set [16] and in data set [17] was inactive.
As for `CN(C)C(=O)OCC[C@H]1C[C@@H]1c1cncc(OC[C@@H]2CCN2)c1`, the pKi in [1] is 9.52; in [2], 6.58; in data set [3], 7.82; in [4], under 5.00; in data set [5], 9.40; in data set [6], 8.68. The pKi in data set [7] was 6.55. Besides, the Ratio Ki in the data set listed under Rattus norvegicus was over 100000. The pEC50 in data set [9] was 7.74. Besides, the Efficacy in data set [10] was 15%; in [11], 71%; in data set [13] it was 85%. Besides, the pIC50 in data set [12] was 7.72. Moreover, the outcome in data set [14], in data set [15], in [16] and in data set [17] was inactive.
On to `COCC[C@@H]1C[C@H]1c1cncc(OC[C@@H]2CCN2)c1`, for which the pKi in [1] is 9.30; in [2], 6.39; in data set [3] it was 7.70; in data set [4], under 5.00; in [5] it was 9.22; in data set [6], 8.21. In [7], this compound gave a pKi of 7.02. The Ratio Ki in the data set listed under Rattus norvegicus was over 16700. Further, in data set [9], the pEC50 is 7.37. Moreover, the Efficacy in data set [10] turned out to be 8%; in data set [11], 62%; in [13], 75%. For the same compound, the negative-log IC50 (pIC50) in data set [12] is 7.30. The outcome in data set [14], in data set [15], in [16] and in [17] was inactive.
As to `CN1CCC[C@H]1c1cccnc1`, the outcome in [14], in data set [15], in [16] and in data set [17] was inactive.
With `O=C(Nc1ccccc1)OCC[C@H]1C[C@@H]1c1cncc(OC[C@@H]2CCN2)c1`, the pKi in data set [1] was 8.92; in data set [2], 6.62; in [3] it was 7.61; in data set [4], 5.05; in data set [5], 9.22; in data set [6] it was 8.23. The compound also showed a negative-log Ki (pKi) in [7] of 6.26. For the same compound, the Ratio Ki in the data set filed under Rattus norvegicus was determined as 14800. Also, the pEC50 in data set [9] is 7.31. In addition, the Efficacy came to 24% in [10], 78% in data set [11] and 87% in data set [13]. Further, the pIC50 in data set [12] is 7.30. Further, the outcome in [14], in data set [15], in data set [16] and in data set [17] was inactive.
Consider `OCC[C@@H]1C[C@H]1c1cncc(OC[C@@H]2CCN2)c1`, for which the pKi is 9.30 in data set [1]; 7.19 in data set [2]; 7.77 in data set [3]; 5.98 in data set [4]; 9.15 in data set [5]; 8.43 in data set [6]. The pKi in data set [7] is 7.54. The Ratio Ki in the data set listed under Rattus norvegicus worked out at 1500. Further, the pEC50 in data set [9] was 7.46. In addition, the Efficacy stood at 10% in [10], 65% in [11] and 69% in data set [13]. In addition, the negative logarithm of the IC50 (pIC50) in [12] is 7.29. Also, the outcome in [14], in data set [15], in data set [16] and in data set [17] was inactive.
As to `OCCCCC#Cc1cncc(OC[C@@H]2CCN2)c1`, in the data set listed under Rattus norvegicus, the Ratio Ki is 24000. Also, the pKi was 6.00 in [18], 9.40 in [19] and 9.05 in data set [20]. Moreover, the pEC50 in data set [9] is 8.24. In addition, the Efficacy in data set [10] worked out at 55%; in data set [11] it was 100%; in [13], 63%. In data set [12], the pIC50 is 8.32. Moreover, the result in [14], in data set [15], in data set [16] and in data set [17] was inactive. Moreover, the concentration at 0.25 h in data set [21] was 3 ng/g; in data set [22], 10 ng/g.
On to `O=C(NC1CC1)OCC[C@H]1C[C@@H]1c1cncc(OC[C@@H]2CCN2)c1`, for which the negative logarithm of the Ki (pKi) in data set [1] was 9.05; in data set [2], 6.14; in data set [3] it was 7.80; in [4], under 5.00; in [5], 9.15; in [6], 8.62. This compound had a pKi in data set [7] of 6.63. In addition, the Ratio Ki in the data set listed under Rattus norvegicus is over 100000. Besides, the pEC50 in [9] is 7.63. The figures for the Efficacy in data set [10], in data set [11] and in [13] were 27%, 80% and 82%, respectively. Further, the pIC50 in data set [12] is 7.71. Moreover, the outcome in [14], in data set [15], in data set [16] and in [17] was inactive.
